Laboratory results from ChEMBL document CHEMBL4823331, “Identification of gp120 Residue His105 as a Novel Target for HIV-1 Neutralization by Small-Molecule CD4-Mimics” (ACS Med Chem Lett, 2021).

What was measured:
[1] = (§1) Inhibition of gp120 (Gln 105 residue) in HIV-1 JR-FL infected in dog Cf2Th-CD4/CCR5 cells assessed as inhibition of viral entry incubated for 30 mins prior to infection and further incubated for 48 to 72 hrs in presence of firefly D-luciferin free acid and ATP by single-round infection luciferase assay; assay type: cell-based; details: Human immunodeficiency virus 1, JR-FL
Procedure, shortened: (§2)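 Cf2Th canine cells expressing CD4 and CCR5 were infected with the named HIV-1 strain in the presence of compound. IC50 was taken as the concentration giving 50% inhibition of viral infection, reported as mean ± SD. Groups were compared by one-tailed unpaired t test (N = 3).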

[2] = as §1, with “(His” for “(Gln”, “BG505” for “JR-FL”; assay type: cell-based; details: Human immunodeficiency virus 1, BG505, Cf2Th-CD4/CCR5; procedure, shortened: as §2

Row | Compound | IC50 [1] [µM] | IC50 [2] [µM]
1 | CNCc1ccc2c(c1)[C@H](NC(=O)C(=O)Nc1ccc(Cl)c(F)c1)[C@@H](CNC(=N)N)[C@@H]2CCC(O)CO (stereo not given in full) | 19.5 | > 300
2 | CCCC[C@@H]1c2cc(CNC)ccc2[C@H](NC(=O)C(=O)Nc2ccc(Cl)c(F)c2)[C@H]1CNC(=N)N | 32.5 | 
3 | CNCc1ccc2c(c1)[C@@H](CC[C@@H](O)CO)[C@H](CNC(=N)N)[C@H]2NC(=O)C(=O)Nc1ccc(Cl)c(F)c1 | 22 | 
4 | CNCc1ccc2c(c1)[C@H](NC(=O)C(=O)Nc1ccc(Cl)c(F)c1)[C@@H](CNC(=N)N)[C@@H]2CC[C@H](O)CO | 27.8 | 
5 | CNCc1ccc2c(c1)[C@@H](CC[C@H](O)CO)[C@H](CNC(=N)N)[C@H]2NC(=O)C(=O)Nc1ccc(Cl)c(F)c1 | 17.7 | 

Molecules with a lower IC50 [1], results first:

Row | IC50 [1] [µM] | IC50 [2] [µM] | Compound
6 | 9.22 | 106 | C=CCC[C@@H]1c2cc(CNC)ccc2[C@H](NC(=O)C(=O)Nc2ccc(Cl)c(F)c2)[C@H]1CNC(=N)N
7 | 16.2 | > 100 | C=CCC[C@@H]1c2ccc(CNC)cc2[C@H](NC(=O)C(=O)Nc2ccc(Cl)c(F)c2)[C@H]1CNC(=N)N
8 | 9 | 226 | CNCc1ccc2c(c1)C[C@H](CNC(=N)N)[C@H]2NC(=O)C(=O)Nc1ccc(Cl)c(F)c1
9 | 8.29 | 130 | CNCc1ccc2c(c1)[C@@H](CCC(O)CO)[C@H](CNC(=N)N)[C@H]2NC(=O)C(=O)Nc1ccc(Cl)c(F)c1 (mixture of isomers)
10 | 9.45 | 164 | CNCc1ccc2c(c1)[C@H](NC(=O)C(=O)Nc1ccc(Cl)c(F)c1)[C@@H](CNC(=N)N)[C@@H]2CCCO
11 | 8.25 | 136 | CNCc1ccc2c(c1)[C@@H](CCCO)[C@H](CNC(=N)N)[C@H]2NC(=O)C(=O)Nc1ccc(Cl)c(F)c1
12 | 4.97 | 166 | CNCc1ccc2c(c1)[C@@H](CCC(=O)CO)[C@H](CNC(=N)N)[C@H]2NC(=O)C(=O)Nc1ccc(Cl)c(F)c1
